Five compounds from ChEMBL document CHEMBL1177711, “Novel quinolizidinyl derivatives as antiarrhythmic agents: 2. Further investigation” (J Med Chem, 2010) can be followed below.

For assay [1], the system named is Aorta. In words: Vasorelaxant activity in potassium depolarized guinea pig aortic strip assessed as inhibition of calcium-induced contraction at 100 uM. Conditions: Cavia porcellus. It counts as functional.
Assay [2] in a line: Negative inotropic activity against potassium-induced contraction in guinea pig left atrium assessed as decrease in developed tension. It counts as functional, tissue-based. Particulars: Cavia porcellus, Cardiac atrium.
A short description of assay [3]: Negative chronotropic activity against potassium-induced contraction in guinea pig left atrium assessed as decrease atrial rate at 100 uM relative to control. Further details: scale not given: the % may be the effect or the level left. The format is functional, Cavia porcellus, Cardiac atrium.
Assay [4] in a line: Negative inotropic activity against potassium-induced contraction in guinea pig left atrium assessed as decrease in developed tension at 10 uM relative to control. Details: scale not given: the % may be the effect or the level left. The format is functional, Cavia porcellus, Cardiac atrium.
The nature of assay [5]: Antiarrhythmic activity in sinusoidal alternating current-induced guinea pig left atrium assessed as increase in current strength at which extra beats occur at 5 uM measured every 30 mins. The format is functional, Cavia porcellus, Cardiac atrium. An outline of the steps:
(§1)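 Isolated guinea pig left atria, electrically driven at 1 Hz, were exposed to sinusoidal alternating current to induce arrhythmia. The read-out was the rise in the ac-arrhythmia threshold over concentrations up to 100 μM.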

The species named for assay [6] is Cavia porcellus. In words: Agonist activity at muscarinic M2 receptor in guinea pig left atrium assessed as negative ionotropic activity in presence of carbachol. The format is functional, tissue-based. Particulars: Cardiac atrium.
Assay [7] can be described thus: Negative inotropic activity against potassium-induced contraction in guinea pig left atrium assessed as decrease in developed tension at 5 uM relative to control. It counts as functional, Cavia porcellus, Cardiac atrium. Further details: scale not given: the % may be the effect or the level left.
A short description of assay [8]: Antiarrhythmic activity in sinusoidal alternating current-induced guinea pig left atrium assessed as increase in current strength at which extra beats occur measured every 30 mins. The format is functional, tissue-based. Conditions: Cavia porcellus, Cardiac atrium, 0.5 h. The gist of the method:
as §1

Assay [9] is described as follows: Antiarrhythmic activity in sinusoidal alternating current-induced guinea pig left atrium assessed as increase in current strength at which extra beats occur at 10 uM measured every 30 mins. It counts as functional, Cavia porcellus, Cardiac atrium. The gist of the method: as §1
The nature of assay [10]: Cardioprotective effect in Langendorff perfused guinea pig spontaneously beating […] assessed as duration of ventricular action potential at 10 uM (RVb = 140 to 161 +/- 2 to 8 ms). It counts as functional, Cavia porcellus, Cardiac ventricle. The gist of the method:
(§2)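 Whole guinea pig hearts were Langendorff-perfused and their ECG recorded at graded concentrations. Intervals read were PR (atrioventricular conduction time), QT (ventricular action potential duration) and QRS (intraventricular conduction time).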

A short description of assay [11]: Cardioprotective effect in Langendorff perfused guinea pig spontaneously beating […] assessed as duration of ventricular action potential at 1 uM (RVb = 140 to 161 +/- 2 to 8 ms). It counts as functional, Cavia porcellus, Cardiac ventricle. The gist of the method:
as §2

The nature of assay [12]: Cardioprotective effect in Langendorff perfused guinea pig spontaneously beating […] assessed as atrioventicular conduction time at 1 uM (RVb = 50 to 55 +/- 1 to 4 ms). Conditions: Cavia porcellus. It counts as functional. An outline of the steps: as §2
The nature of assay [13]: Cardioprotective effect in Langendorff perfused guinea pig spontaneously beating […] assessed as duration of ventricular action potential at 0.1 uM (RVb = 140 to 161 +/- 2 to 8 ms). The format is functional, Cavia porcellus, Cardiac ventricle. An outline of the steps:
as §2

The nature of assay [14]: Cardioprotective effect in Langendorff perfused guinea pig spontaneously beating […] assessed as duration of ventricular action potential at 0.01 uM (RVb = 140 to 161 +/- 2 to 8 ms). It counts as functional, Cavia porcellus, Cardiac ventricle. The gist of the method: as §2
Assay [15] in a line: Cardioprotective effect in Langendorff perfused guinea pig spontaneously beating […] assessed as duration of ventricular action potential at 0.001 uM (RVb = 140 to 161 +/- 2 to 8 ms). The format is functional, Cavia porcellus, Cardiac ventricle. The gist of the method: as §2
A short description of assay [16]: Cardioprotective effect in Langendorff perfused guinea pig spontaneously beating […] assessed as intraventicular conduction time at 10 uM (RVb = 19 to 24 +/- 1 to 2 ms). The format is functional. Particulars: Cavia porcellus. An outline of the steps: as §2
Assay [17] in a line: Cardioprotective effect in Langendorff perfused guinea pig spontaneously beating […] assessed as intraventicular conduction time at 1 uM (RVb = 19 to 24 +/- 1 to 2 ms). The format is functional. Particulars: Cavia porcellus. The gist of the method:
as §2

The nature of assay [18]: Cardioprotective effect in Langendorff perfused guinea pig spontaneously beating […] assessed as intraventicular conduction time at 0.1 uM (RVb = 19 to 24 +/- 1 to 2 ms). Particulars: Cavia porcellus. It counts as functional. The gist of the method:
as §2

Assay [19] can be described thus: Cardioprotective effect in Langendorff perfused guinea pig spontaneously beating […] assessed as intraventicular conduction time at 0.01 uM (RVb = 19 to 24 +/- 1 to 2 ms). It counts as functional. Particulars: Cavia porcellus. The gist of the method: as §2
Assay [20] in a line: Cardioprotective effect in Langendorff perfused guinea pig spontaneously beating […] assessed as intraventicular conduction time at 0.001 uM (RVb = 19 to 24 +/- 1 to 2 ms). It counts as functional. Conditions: Cavia porcellus. An outline of the steps:
as §2

Assay [21] can be described thus: Cardioprotective effect in Langendorff perfused guinea pig spontaneously beating […] assessed as atrioventicular conduction time at 10 uM (RVb = 50 to 55 +/- 1 to 4 ms). It counts as functional. Conditions: Cavia porcellus. The gist of the method:
as §2

A short description of assay [22]: Cardioprotective effect in Langendorff perfused guinea pig spontaneously beating […] assessed as atrioventicular conduction time at 0.1 uM (RVb = 50 to 55 +/- 1 to 4 ms). It counts as functional. Conditions: Cavia porcellus. The gist of the method: as §2
A short description of assay [23]: Cardioprotective effect in Langendorff perfused guinea pig spontaneously beating […] assessed as atrioventicular conduction time at 0.01 uM (RVb = 50 to 55 +/- 1 to 4 ms). Particulars: Cavia porcellus. It counts as functional. The gist of the method:
as §2

The nature of assay [24]: Cardioprotective effect in Langendorff perfused guinea pig spontaneously beating […] assessed as atrioventicular conduction time at 0.001 uM (RVb = 50 to 55 +/- 1 to 4 ms). The format is functional. Conditions: Cavia porcellus. The gist of the method: as §2
For assay [25], the system named is Heart. In words: Cardioprotective effect in Langendorff perfused guinea pig spontaneously beating […] assessed as heart rat at 0.001 uM (RVb = 175 to 190 +/- 5 to 11 bpm). The format is functional, Cavia porcellus.
Assay [26] deals with Heart. In words: Cardioprotective effect in Langendorff perfused guinea pig spontaneously beating […] assessed as heart rat at 0.01 uM (RVb = 175 to 190 +/- 5 to 11 bpm). It counts as functional, Cavia porcellus.
For assay [27], the system named is Heart. Description: Cardioprotective effect in Langendorff perfused guinea pig spontaneously beating […] assessed as heart rat at 0.1 uM (RVb = 175 to 190 +/- 5 to 11 bpm). The format is functional, Cavia porcellus.
Assay [28] concerns Heart. Description: Cardioprotective effect in Langendorff perfused guinea pig spontaneously beating […] assessed as heart rat at 1 uM (RVb = 175 to 190 +/- 5 to 11 bpm). It counts as functional, Cavia porcellus.
Assay [29] deals with Heart. In words: Cardioprotective effect in Langendorff perfused guinea pig spontaneously beating […] assessed as heart rat at 10 uM (RVb = 175 to 190 +/- 5 to 11 bpm). The format is functional, Cavia porcellus.
Assay [30] concerns Aorta. In words: Negative inotropic activity in potassium depolarized guinea pig aortic strip assessed as inhibition of calcium-induced contraction at 1 uM. The format is functional, tissue-based. Conditions: Cavia porcellus.
The species entered for assay [31] is Cavia porcellus. Description: Negative inotropic activity in guinea pig longitudinal smooth muscle assessed as inhibition of calcium-induced contraction at 1 uM. It counts as functional.
Assay [32] is filed under the species Cavia porcellus. In words: Agonist activity at muscarinic M2 receptor in guinea pig left atrium assessed as negative ionotropic activity in presence of 1 uM atropine. It counts as functional, tissue-based. Conditions: Cardiac atrium. An outline of the steps:
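Isolated guinea-pig left atria electrically driven at 1 Hz; contractile force (inotropy) recorded. Potency values derived by probit analysis (Litchfield and Wilcoxon).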

Assay [33] is described as follows: Negative inotropic activity against potassium-induced contraction in guinea pig left atrium assessed as decrease in developed tension at 50 uM relative to control. The format is functional, Cavia porcellus, Cardiac atrium. Further details: scale not given: the % may be the effect or the level left.
Assay [34] is described as follows: Antiarrhythmic activity in sinusoidal alternating current-induced guinea pig left atrium assessed as increase in current strength at which extra beats occur at 0.5 uM measured every 30 mins. The format is functional, Cavia porcellus, Cardiac atrium. The gist of the method:
as §1

pEC50: −log10 of the molar value. Calls of active or inactive are those of the source.

Consider `O=C(Cn1nc2ccc(Cl)cc2n1)NC[C@@H]1CCCN2CCCC[C@H]12`, for which the inhibition (as a rule, the drop in the measured response relative to a control, in per cent) at 100 µM in assay [1] came to 26%. Also, in assay [2], the pEC50 (commonly the negative decadic logarithm of the EC50, by convention in mol/L) was 7.13. Moreover, the values for the Activity in assay [3], in assay [4] and in [5] were 27%, 92% and 28%, respectively.
With `C[N+](C)(C)CCOC(N)=O`, the inhibition entry in assay [6] was “inactive”.
As for `COc1cc(NC(C)=O)c(Cl)cc1C(=O)NC[C@@H]1CCCN2CCCC[C@H]12`, the inhibition at 100 µM in [1] came to 4%. Moreover, the pEC50 in assay [2] was 7.74; in [8] it was 6.62. Further, the Activity stood at 6% in assay [3]; 93% in assay [7]; 84% in [9]; 155 ms in assay [10]; 152 ms in [11]; 150 ms in assay [13]. Moreover, the Activity in assay [14] was 141 ms; in assay [15], 139 ms; in assay [25], 172 bpm; in [26], 170 bpm; in assay [27], 168 bpm; in assay [28], 167 bpm. Also, the Activity in assay [29] stood at 165 bpm. The AV conduction time in assay [12] worked out at 56 ms; in assay [21], 56 ms; in [22] it was 53 ms; in assay [23] it was 54 ms; in [24] it was 52 ms. Besides, the intraventricular conduction time in [16] came out at 22 ms; in [17], 22 ms; in assay [18], 21 ms; in assay [19], 20 ms; in assay [20], 20 ms. Also, the inhibition result in assay [30] and in assay [31] was “inactive” each time.
Consider `CN1[C@@H]2CC[C@H]1C[C@@H](OC(=O)C(CO)c1ccccc1)C2` (stereo not given in full), for which the inhibition result in assay [32] was “inactive”.
Turning to `O=C(Cn1nc2ccccc2n1)NC[C@@H]1CCCN2CCCC[C@H]12`, in [1], the inhibition at 100 µM worked out at 4%. Moreover, the pEC50 in assay [2] is 7.46. The Activity in assay [3] stood at 34%; in [33] it was 98%; in assay [34], 26%.
